# In ChEMBL document CHEMBL4513216, “Probing the Open Global Health Chemical Diversity Library for Multistage-Active Starting Points for Next-Generation Antimalarials” (ACS Infect Dis, 2020):
# Assay: Toxicity liver stage against HepG2, at 10uM
# Assay type: cell-based
# Set-up: test concentration 10 uM, cell line HepG2-A16-CD81EGFP
# Details: human, HepG2-A16-CD81EGFP cells; read-out: INHIBITION
# Outline: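 Uninfected HepG2-A16-CD81EGFP cells, 3 × 10^3 per well, 1536-well, plated on prespotted compound at 10 μM final, parasite-free screening media added to match infected plates; puromycin 10 μM positive, DMSO 0.5% negative; run in parallel with 48 h PbLuc assay at 37 °C, 5% CO2; viability by CellTiter-Glo luminescence, normalized to controls.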
row,SMILES,cytotoxicity at 10 µM [%]
1,CCOCC(=O)N1CCC(CSCc2ccco2)CC1,-7.36
2,CNc1nc(CNC(=O)Nc2cccc(CSC)c2)cs1,-3.01
3,CS(=O)(=O)N1C[C@@H]2COC[C@]2(CN2CCOCC2)C1,0.472
4,CC1(c2ncc(CN(CC(=O)O)Cc3ccccc3)cn2)CCCCO1 (stereo not drawn),-3.73
5,CCN1CCCC(CNC(=O)C2(c3cc(C)cc(C)c3)CCC2)C1 (stereo not drawn),-10.7
6,CC(C)[C@H]1COC(=O)N1Cc1nccn1C(C)C,6.35
7,CN(C)S(=O)(=O)c1ccc(CN2CCC(C(N)=O)CC2)o1,0.214
8,COc1cccc(C(C)N2CCN(S(C)(=O)=O)CC2)c1 (stereo not drawn),-8.42
9,COc1cc(CN2CCC(COCc3ccccc3)CC2)cc(OC)c1,-3.38
10,O=C(NCCCN1CCN(c2ncccn2)CC1)Nc1ccccn1,-7.48
11,CC(C)(C)c1nc(CNC(=O)N2CCc3ccccc3C2CO)no1 (stereo not drawn),6.56
12,NC(=O)CC1CC2(CCNCC2)c2cc(F)ccc21 (stereo not drawn),-107
13,Cn1cc(C(=O)N2CCC(Cc3nccs3)CC2)cn1,7.63
14,COc1ccc(C(=O)N2C[C@@H](c3ccccc3)[C@@H]3NCCCC[C@@H]32)cc1,-23.3
15,Cn1c(CO)cnc1SC1CCCN(c2ccccc2F)C1=O (stereo not drawn),-4
16,CN(C)C(=O)CO[C@H]1COCCN(C2CCOCC2)C1,3.64
17,Cc1cc(C)nc(N2CCC(CNC(=O)c3cnccn3)CC2)n1,-26.1
18,Cc1ccc(-c2nc(C3CCN(C(=O)c4ccnn4C)CC3)no2)cn1,-5.17
19,CC(=O)NC(Cc1c[nH]c2cc(F)ccc12)C(=O)Nc1nonc1C (stereo not drawn),-9.93
20,c1cnc(N2CCO[C@H]3CN(Cc4csnn4)C[C@H]32)nc1,-70.7
21,CCCn1nc2c(cc1=O)CN(CCCS(N)(=O)=O)CC2,-2.48
22,Cc1cc(C)n(-c2ccc(N3CCC4(CC3)OCC(C)O4)nc2)n1 (stereo not drawn),-1.39

row,SMILES,cytotoxicity at 10 µM [%]
1,CN1CCN(c2ccc(NS(=O)(=O)c3ccc(Cl)s3)cc2C(=O)O)CC1,-1.08
2,CN1CC(=O)N(C2CCNCC2)Cc2c(NCC(C)(C)C)ncnc21,6.2
3,N#Cc1ccc(N2CCC3(CCCN(c4ccccn4)C3)C2)nc1 (stereo not drawn),15.6
4,CC(=O)N[C@@H]1CN(C(=O)c2cnccn2)C[C@H]1c1ccc(C)cc1,6.62
5,CC(NC1(CNS(=O)(=O)N(C)C)CCCC1)c1ccccc1 (stereo not drawn),-5.01
6,CN(C)C(=O)CN1CCC2(CCCN(Cc3ccsc3)C2)C1=O (stereo not drawn),-106
7,COc1ccc(NC(=O)CNc2ccc(Br)cc2F)cc1,0.795
8,CC(C)N1C(=O)CC(N2CCN(c3ccc(F)cc3)CC2)C1=O (stereo not drawn),8.44
9,CCN(CC(F)(F)F)C(=O)C1CCCN(Cc2cscn2)C1 (stereo not drawn),-8.64
10,COC(=O)c1ccc(NC(=O)CN2CCCCC2C2OCCO2)cc1 (stereo not drawn),42.5
11,Cc1nccc(-c2cccc(NCC(=O)N3CCNC(=O)C3)c2)n1,-0.797
12,CN1CCN(CC2CC2)C(=O)c2cnc(N3CCCC3)nc21,5.08
13,CNC(=O)CN1CC[C@H]2CN(C(=O)c3ccccc3C)C[C@H]2C1,0.793
14,COCCCS(=O)(=O)N(Cc1cccc(C)c1)Cc1ccccn1,2.47
15,CCn1cc(NC(=O)CN2CCC(Oc3ccccc3C)CC2)c(C)n1,0.343
16,CC(=O)c1c(F)cccc1NCC(O)c1ccc(F)c(F)c1 (stereo not drawn),13.3
17,CN1[C@H](CN2CCCC2)C[C@@H]2CN(C(=O)c3cccn3C)CC[C@@H]21,5.57
18,COCc1n[nH]c2c1CN(Cc1cccs1)C2,3.3
19,Cn1ccnc1N1CCN(C(=O)Cc2ccccc2)CC1,3.13
20,CC(=O)N(C)Cc1cccc(NC(=O)c2cnn(C)c2C)c1,3.5
21,CC(C)n1cnc2c(-c3cccnc3)nc(C3CCNCC3)cc21,-114
22,Cc1ncsc1CCn1ccnc1-c1cc2n(n1)CCCNC2,-0.434

row,SMILES,cytotoxicity at 10 µM [%]
1,CN(Cc1cnn(C)c1)C(=O)NCc1ccc2c(c1)OCCO2,-8.01
2,CCOc1cccc(C(C)NCc2c(C)nn(C)c2N(C)C)c1 (stereo not drawn),5.22
3,COc1cc(C2c3c(n[nH]c3C)N=C3COC(=O)C32)cc2c1OCO2 (stereo not drawn),87.7
4,CC(C)(C)c1nnc2n1C(C(=O)N1CCN(c3ncccn3)CC1)CC2 (stereo not drawn),-7.46
5,CS(=O)(=O)N[C@@H]1CN(Cc2ccc3ncccc3c2)C[C@H]1O,-4.34
6,CCOc1ccc(Cl)c(C(=O)NC(C(N)=O)c2ccccc2)n1 (stereo not drawn),-0.425
7,Cc1cnn(CC2CN(CC(=O)Nc3cccnc3)CCO2)c1 (stereo not drawn),8.1
8,CN(C)CCN1CC2(CCCN(c3ncc(Cl)cc3F)C2)CCC1=O (stereo not drawn),-13.6
9,CC(O)CN1CCc2[nH]nc(C(c3ccccc3)c3ccccc3)c2C1 (stereo not drawn),-0.481
10,Cc1nn(C)c(N(C)C)c1CNCCCNS(C)(=O)=O,-5.98
11,CCC(NCc1ccccc1C)c1ccccc1OCC(=O)NC (stereo not drawn),16.9
12,O=C(c1cnn2cccnc12)N1CCCC(n2ccnc2)C1 (stereo not drawn),-29.7
13,Cc1ccc(Cn2cc(C)c(N)n2)cc1,-0.751
14,COc1ccc(C(=O)N2CCOCC2c2ccc(C)o2)cc1 (stereo not drawn),-2.24
15,CN(CCCOc1ccccc1Cl)C(=O)CN1C(=O)CCNC1=O,-1.97
16,O=C(Cn1cccn1)N1CCC(Oc2ccc(C(F)(F)F)cn2)CC1,8.77
17,N#CCCN(C(=O)CCc1cscn1)c1ccc2c(c1)OCCO2,-2.12
18,CC(Cn1cccn1)NCc1nc(-c2cccc(Cl)c2)no1 (stereo not drawn),-9.21
19,CCCC(C)(C)NC(=O)c1cnc(C)s1,4.51
20,Cn1nnnc1SCc1cc2c(cc1Cl)OCO2,1.14
21,O=C(NCc1ccco1)N1CCOC(c2ccccc2Cl)C1 (stereo not drawn),-1.91
22,COCC1CN(C(=O)c2cnc(C)cn2)Cc2ncnn2C1 (stereo not drawn),2.31

row,SMILES,cytotoxicity at 10 µM [%]
1,O=C(c1ccc(Cl)o1)N1CCCC1c1nnc2n1CCCCC2 (stereo not drawn),-4.52
2,CN1CCN(C(=O)CCCc2ccccc2)CC(O)(Cn2cccn2)C1 (stereo not drawn),-1.93
3,O=C(CC1CC1)N1CCCn2nnc(CNc3ncccn3)c2C1,-0.802
4,Cc1noc(C)c1C(=O)N1CCC(Nc2cccnn2)CC1,-4.48
5,Cc1ccc(C(=O)N2CC[C@H](Oc3cccnc3C)[C@@H](O)CC2)s1,-5.58
6,CN(C)CCN1C[C@@H]2CN(C(=O)C3CCOC3)C[C@@H]2C1=O (stereo partly drawn),-5.18
7,Cc1cc(CNCC2Cn3nnc(C)c3CO2)oc1C (stereo not drawn),6.65
8,Cc1ccc(C2(C(=O)NCCCn3cccn3)CCOCC2)cc1,9.73
9,COCc1cccc(S(=O)(=O)Nc2ncc(C)s2)c1,-8.13
10,Cc1nc(CN2CC[C@H]3C[C@H](c4ccncn4)O[C@@H]3C2)cs1,-144
11,CC(c1ccco1)N(C)Cc1nc2c(cnn2C)c(=O)[nH]1 (stereo not drawn),-3.29
12,CC(c1cccc(-c2ncc(C#N)c(N)n2)c1)N(C)C (stereo not drawn),-7.3
13,COc1ccccc1CN1C(=O)O[C@@H]2CN(C(C)C)C[C@@H]21,3.99
14,Cc1cc(C)c(C(=O)NC2CCCc3nc(N(C)C)ncc32)cc1C (stereo not drawn),-1.25
15,CC(=O)c1ccc(CN2C[C@@H](CN3CCC(O)CC3)[C@@H](CO)C2)cc1,9.99
16,CN(Cc1ccc(F)c(F)c1)Cc1cc2c(cc1Br)OCCO2,-140
17,CCCOc1ccc2c(c1)OCC(C(=O)NC(C)Cn1cccn1)=C2 (stereo not drawn),4.46
18,Cc1nc(CN(C)C(=O)CNC(=O)c2ccc(C#N)cc2)cs1,12.5
19,O=S1(=O)CCCN1Cc1coc(-c2cccs2)n1,17.5
20,CC(c1nnc(-c2cccs2)o1)N1CCn2c(nnc2C2CC2)C1 (stereo not drawn),17.7
21,CCC(NC(=O)c1coc(COc2cccc(F)c2F)n1)C(=O)NC (stereo not drawn),1.03
22,COCCN1CCCC2(CCN(c3nccc4ccccc34)C2)C1=O (stereo not drawn),-0.212

row,SMILES,cytotoxicity at 10 µM [%]
1,CCCS(=O)(=O)N1C[C@@H]2C[C@H](C(=O)Nc3cccnc3)[C@H](C1)O2,-78.8
2,CCn1cc(CNC2CCN(c3c(F)cccc3F)C2)cn1 (stereo not drawn),-2.93
3,O=C(NCc1cccs1)[C@H]1CC[C@@H]2[C@@H](CCN2Cc2ccoc2)O1,-0.317
4,CCc1nc(C(=O)N2CC(C(C)C)Nc3ccccc32)c[nH]1 (stereo not drawn),-0.0979
5,Cc1nccc(-c2cccc(NCC(=O)NCC(=O)N3CCCC3)c2)n1,-9.18
6,Cc1nc([C@@H]2C[C@@H]3CCN(C(=O)Cc4cccs4)C[C@H]3O2)no1,3.27
7,CSc1ccc(S(=O)(=O)N2CCCCC2CCNC(C)=O)cc1 (stereo not drawn),-9.61
8,CN(Cc1cccnc1)[C@@H]1CN(C(=O)NC2CC2)[C@@H]2CCCO[C@H]12,2.75
9,CO[C@@H]1CCN(c2ncc(F)cn2)[C@H]1Cc1cnn(C)c1,-2.63
10,COc1cccc(CN2CCC3(CC2)CCN(c2ncc(F)cn2)C3)c1,1.42
11,CCOc1ccccc1-c1noc(CN2CC(n3cccn3)C2)n1,-2.79
12,Cc1ccc(CN2C[C@@H]3[C@@H](C(=O)NCC(C)C)CCS(=O)(=O)[C@@H]3C2)cc1,0.793
13,CCOc1ccc2[nH]c(=O)c(CN3CCCC3c3ccccn3)cc2c1 (stereo not drawn),-7.04
14,COc1cccc(N2CCN(CC(O)c3ccc(C)cc3)CC2)c1 (stereo not drawn),-11.6
15,CN1C(=O)C(c2ccccc2)CC12CCN(CCN1CCCC1=O)CC2 (stereo not drawn),-14.6
16,CCN1C(=O)C2(CCCCC2)NC1c1cc(C#N)n(C)c1C (stereo not drawn),4.59
17,Cc1c(C(=O)N2CCC(O)(CN(C)C)C2)c2ccccc2n1C (stereo not drawn),3.49
18,Cc1ncc(CN2CCOC(CN(C)c3cccnn3)C2)s1 (stereo not drawn),2.86
19,CCS(=O)(=O)N1CCc2c(COCc3ccncc3)cncc2C1,-84.1
20,Cc1nc(C)c(CNCC2(COc3cccnc3)C[C@@H](O)[C@@H](O)C2)s1 (stereo partly drawn),-1.36
